Numbered stars: 1 amine (or outer) side, 2 acyl side, 3 side chain; on linkers, the order of the positions; unused ones are H or OH. Bridge positions count the residues as written; N and C are the ends. Square brackets hold non-standard residues; d marks the D form. Peptide text beside a SMILES is read from it. * marks the point of attachment. Fluorescein(5-NHCS) = O=C1OC2(c3ccc(O)cc3Oc3cc(O)ccc32)c2cc(NC(=S)*)ccc21; Gly(N-but-3-enyl) = O=C(CN(CCC=[*:3])[*:1])[*:2]; X3 = O=C(CN(CCCCCCC=[*:3])[*:1])[*:2]; N(7-octenyl)Gly = C=CCCCCCCNCC(=O)O; X1 = O=C(CN(CCCC=[*:3])[*:1])[*:2]; X2 = O=C(CN(CC=[*:3])[*:1])[*:2]; Ava = NCCCCC(=O)O

The first series has as its system HeLa. Put plainly: Cellular uptake in human HeLa cells assessed as fluorescence intensity by FACS analysis relative to control. Format: ADME, cell-based. To be noted: in the assay text read “fluorescence microscopy” for “FACS analysis”. The essentials: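 Uptake of FITC-tagged peptide-peptoid hybrids was measured by fluorescence microscopy. The value is the average fluorescence intensity of treated cells, quantified from at least 20 cells taken from 4–6 fields, each field holding about 5 cells.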
Take `C[C@@H]1NC(=O)[C@H]([C@@H](C)O)NC(=O)[C@@H]2CCCN2C(=O)[C@H](CCC(=O)O)NC(=O)CN(C(=O)CCCCNC(=S)Nc2ccc3c(c2)C2(OC3=O)c3ccc(O)cc3Oc3cc(O)ccc32)CCCCCC/C=C\CCCCCCN(CC(N)=O)C(=O)[C@H](CCC(=O)O)NC(=O)[C@@H]2CCCN2C(=O)[C@@H]2CCCN2C1=O`: the Drug uptake amounted to 328%. `C[C@@H]1NC(=O)[C@H]([C@@H](C)O)NC(=O)[C@@H]2CCCN2C(=O)CN(C(=O)[C@@H]2CCCN2C(=O)CCCCNC(=S)Nc2ccc3c(c2)C2(OC3=O)c3ccc(O)cc3Oc3cc(O)ccc32)CC/C=C\CCCCCCN(CC(N)=O)C(=O)[C@H](CCC(=O)O)NC(=O)[C@@H]2CCCN2C(=O)[C@@H]2CCCN2C1=O`: the Drug uptake worked out at 77%.

As for `C[C@@H]1NC(=O)[C@H]([C@@H](C)O)NC(=O)[C@@H]2CCCN2C(=O)CN(C(=O)[C@@H]2CCCN2C(=O)CCCCNC(=S)Nc2ccc3c(c2)C2(OC3=O)c3ccc(O)cc3Oc3cc(O)ccc32)CCCCCC/C=C\CCCCCCN(CC(N)=O)C(=O)[C@H](CCC(=O)O)NC(=O)[C@@H]2CCCN2C(=O)[C@@H]2CCCN2C1=O`, the Drug uptake is on record as 199%. The same measure, in the same setting: the same measure for `C=CCN(CC(N)=O)C(=O)[C@H](CCC(=O)O)NC(=O)[C@@H]1CCCN1C(=O)[C@@H]1CCCN1C(=O)[C@H](C)NC(=O)[C@@H](NC(=O)[C@@H]1CCCN1C(=O)CN(CC=C)C(=O)[C@@H]1CCCN1C(=O)CCCCNC(=S)Nc1ccc2c(c1)C1(OC2=O)c2ccc(O)cc2Oc2cc(O)ccc21)[C@@H](C)O`: 98%; for `C[C@@H]1NC(=O)[C@H]([C@@H](C)O)NC(=O)[C@@H]2CCCN2C(=O)[C@H](CCC(=O)O)NC(=O)CN(C(=O)CCCCNC(=S)Nc2ccc3c(c2)C2(OC3=O)c3ccc(O)cc3Oc3cc(O)ccc32)CC/C=C\CCCCCCN(CC(N)=O)C(=O)[C@H](CCC(=O)O)NC(=O)[C@@H]2CCCN2C(=O)[C@@H]2CCCN2C1=O`: 100%. Still for that read-out and setting: the same measure for `C=CCCCCCCN(CC(=O)N[C@@H](CCC(=O)O)C(=O)N1CCC[C@H]1C(=O)N[C@H](C(=O)N[C@@H](C)C(=O)N1CCC[C@H]1C(=O)N1CCC[C@H]1C(=O)N[C@@H](CCC(=O)O)C(=O)N(CCCCCCC=C)CC(N)=O)[C@@H](C)O)C(=O)CCCCNC(=S)Nc1ccc2c(c1)C1(OC2=O)c2ccc(O)cc2Oc2cc(O)ccc21`: 35%; for `C=CCCCCCCN(CC(N)=O)C(=O)[C@H](CCC(=O)O)NC(=O)[C@@H]1CCCN1C(=O)[C@@H]1CCCN1C(=O)[C@H](C)NC(=O)[C@@H](NC(=O)[C@@H]1CCCN1C(=O)CN(CCCCCCC=C)C(=O)[C@@H]1CCCN1C(=O)CCCCNC(=S)Nc1ccc2c(c1)C1(OC2=O)c2ccc(O)cc2Oc2cc(O)ccc21)[C@@H](C)O`: 42%. On to `C=CCN(CC(=O)N[C@@H](CCC(=O)O)C(=O)N1CCC[C@H]1C(=O)N[C@H](C(=O)N[C@@H](C)C(=O)N1CCC[C@H]1C(=O)N1CCC[C@H]1C(=O)N[C@@H](CCC(=O)O)C(=O)N(CC=C)CC(N)=O)[C@@H](C)O)C(=O)CCCCNC(=S)Nc1ccc2c(c1)C1(OC2=O)c2ccc(O)cc2Oc2cc(O)ccc21` (stereo in doubt; 1'-(1,1)), for which the Drug uptake is on record as 74%. The same measure, in the same setting: the same measure for `C[C@@H]1NC(=O)[C@H]([C@@H](C)O)NC(=O)[C@@H]2CCCN2C(=O)CN(C(=O)[C@@H]2CCCN2C(=O)CCCCNC(=S)Nc2ccc3c(c2)C2(OC3=O)c3ccc(O)cc3Oc3cc(O)ccc32)CC/C=C/CCCCCCN(CC(=O)N[C@@H](CCC(=O)O)C(N)=O)C(=O)[C@@H]2CCCN2C(=O)[C@@H]2CCCN2C1=O` ({Fluorescein(5-NHCS)-Ava}-P[Gly(N-but-3-enyl)]PTAPP[X3]E-NH2; staple (E) 2-8): 76%.

In the case of `C=CCCCCCCN(CC(=O)N1CCC[C@H]1C(=O)N[C@H](C(=O)N[C@@H](C)C(=O)N1CCC[C@H]1C(=O)N1CCC[C@H]1C(=O)N(CCCCCCC=C)CC(=O)N[C@@H](CCC(=O)O)C(N)=O)[C@@H](C)O)C(=O)[C@@H]1CCCN1C(=O)CCCCNC(=S)Nc1ccc2c(c1)C1(OC2=O)c2ccc(O)cc2Oc2cc(O)ccc21` ({Fluorescein(5-NHCS)-Ava}-P[N(7-octenyl)Gly]PTAPP[N(7-octenyl)Gly]E-NH2), the Drug uptake was determined as 45%. Still for that read-out and setting: the result for `C[C@@H]1NC(=O)[C@H]([C@@H](C)O)NC(=O)[C@@H]2CCCN2C(=O)CN(C(=O)[C@@H]2CCCN2C(=O)CCCCNC(=S)Nc2ccc3c(c2)C2(OC3=O)c3ccc(O)cc3Oc3cc(O)ccc32)CCCCCC/C=C\CCCCCCN(CC(=O)N[C@@H](CCC(=O)O)C(N)=O)C(=O)[C@@H]2CCCN2C(=O)[C@@H]2CCCN2C1=O` ({Fluorescein(5-NHCS)-Ava}-P[X3]PTAPP[X3]E-NH2; staple (Z) 2-8) reads 200%. Regarding `C[C@@H]1NC(=O)[C@H]([C@@H](C)O)NC(=O)[C@@H]2CCCN2C(=O)[C@H](CCC(=O)O)NC(=O)CN(C(=O)CCCCNC(=S)Nc2ccc3c(c2)C2(OC3=O)c3ccc(O)cc3Oc3cc(O)ccc32)CC/C=C/CCCCCCN(CC(=O)N[C@@H](CCC(=O)O)C(N)=O)C(=O)[C@@H]2CCCN2C(=O)[C@@H]2CCCN2C1=O` ({Fluorescein(5-NHCS)-Ava}-[Gly(N-but-3-enyl)]EPTAPP[X3]E-NH2; staple (E) 1-8), the Drug uptake is reported as 100%. Same read-out and setting: the same measure for `C=CCCCCCCN(CC(=O)N[C@@H](CCC(=O)O)C(=O)N1CCC[C@H]1C(=O)N[C@H](C(=O)N[C@@H](C)C(=O)N1CCC[C@H]1C(=O)N1CCC[C@H]1C(=O)N(CCCCCCC=C)CC(=O)N[C@@H](CCC(=O)O)C(N)=O)[C@@H](C)O)C(=O)CCCCNC(=S)Nc1ccc2c(c1)C1(OC2=O)c2ccc(O)cc2Oc2cc(O)ccc21` ({Fluorescein(5-NHCS)-Ava}-[N(7-octenyl)Gly]EPTAPP[N(7-octenyl)Gly]E-NH2): 40%; for H-PEPTAPPEE-OH: 74%.

For another series, the target named is T1, Tumor susceptibility gene 101 protein (Homo sapiens, UniProt Q99816).
T1 sequence (Q99816 whole entry): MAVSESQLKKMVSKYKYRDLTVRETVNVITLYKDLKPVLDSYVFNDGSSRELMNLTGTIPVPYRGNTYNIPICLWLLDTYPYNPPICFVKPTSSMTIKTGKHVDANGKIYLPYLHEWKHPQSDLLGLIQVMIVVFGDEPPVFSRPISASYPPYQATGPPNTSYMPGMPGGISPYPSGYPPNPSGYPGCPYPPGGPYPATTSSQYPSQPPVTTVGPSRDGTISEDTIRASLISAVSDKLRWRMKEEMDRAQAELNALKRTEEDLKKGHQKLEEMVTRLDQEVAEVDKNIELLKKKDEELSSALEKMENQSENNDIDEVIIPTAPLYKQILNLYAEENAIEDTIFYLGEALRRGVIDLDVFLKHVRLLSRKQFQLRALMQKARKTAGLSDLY
Put plainly: Binding affinity to ubiquitin E2 variant domain of human Tsg101 by fluorescent anisotropy.
Conditions: not given
`C[C@@H]1NC(=O)[C@H]([C@@H](C)O)NC(=O)[C@@H]2CCCN2C(=O)[C@H](CCC(=O)O)NC(=O)CN(C(=O)CCCCNC(=S)Nc2ccc3c(c2)C2(OC3=O)c3ccc(O)cc3Oc3cc(O)ccc32)CCC/C=C\CN(CC(N)=O)C(=O)[C@H](CCC(=O)O)NC(=O)[C@@H]2CCCN2C(=O)[C@@H]2CCCN2C1=O` showed a Kd above 500 µM.

Compound `C[C@@H]1NC(=O)[C@H]([C@@H](C)O)NC(=O)[C@@H]2CCCN2C(=O)[C@H](CCC(=O)O)NC(=O)CN(C(=O)CCCCNC(=S)Nc2ccc3c(c2)C2(OC3=O)c3ccc(O)cc3Oc3cc(O)ccc32)CCCCC/C=C\CN(CC(N)=O)C(=O)[C@H](CCC(=O)O)NC(=O)[C@@H]2CCCN2C(=O)[C@@H]2CCCN2C1=O` yielded a dissociation constant (Kd) above 500 µM. Same read-out and setting: the result for `C[C@@H]1NC(=O)[C@H]([C@@H](C)O)NC(=O)[C@@H]2CCCN2C(=O)CN(C(=O)[C@@H]2CCCN2C(=O)CCCCNC(=S)Nc2ccc3c(c2)C2(OC3=O)c3ccc(O)cc3Oc3cc(O)ccc32)CCCCC=CCN(CC(N)=O)C(=O)[C@H](CCC(=O)O)NC(=O)[C@@H]2CCCN2C(=O)[C@@H]2CCCN2C1=O` reads 108 µM; that for `C[C@@H]1NC(=O)[C@H]([C@@H](C)O)NC(=O)[C@@H]2CCCN2C(=O)[C@H](CCC(=O)O)NC(=O)CN(C(=O)CCCCNC(=S)Nc2ccc3c(c2)C2(OC3=O)c3ccc(O)cc3Oc3cc(O)ccc32)CCC=CCN(CC(N)=O)C(=O)[C@H](CCC(=O)O)NC(=O)[C@@H]2CCCN2C(=O)[C@@H]2CCCN2C1=O`, above 500 µM; that for `C[C@@H]1NC(=O)[C@H]([C@@H](C)O)NC(=O)[C@@H]2CCCN2C(=O)[C@H](CCC(=O)O)NC(=O)CN(C(=O)CCCCNC(=S)Nc2ccc3c(c2)C2(OC3=O)c3ccc(O)cc3Oc3cc(O)ccc32)CCCC/C=C\CN(CC(N)=O)C(=O)[C@H](CCC(=O)O)NC(=O)[C@@H]2CCCN2C(=O)[C@@H]2CCCN2C1=O`, above 500 µM. On the same count and under the same terms, the same measure for `C[C@@H]1NC(=O)[C@H]([C@@H](C)O)NC(=O)[C@@H]2CCCN2C(=O)[C@H](CCC(=O)O)NC(=O)CN(C(=O)CCCCNC(=S)Nc2ccc3c(c2)C2(OC3=O)c3ccc(O)cc3Oc3cc(O)ccc32)CCC/C=C\CCCCCCN(CC(N)=O)C(=O)[C@H](CCC(=O)O)NC(=O)[C@@H]2CCCN2C(=O)[C@@H]2CCCN2C1=O`: 106 µM.

For the compound `C[C@@H]1NC(=O)[C@H]([C@@H](C)O)NC(=O)[C@@H]2CCCN2C(=O)CN(C(=O)[C@@H]2CCCN2C(=O)CCCCNC(=S)Nc2ccc3c(c2)C2(OC3=O)c3ccc(O)cc3Oc3cc(O)ccc32)CC/C=C\CN(CC(=O)N[C@@H](CCC(=O)O)C(N)=O)C(=O)[C@@H]2CCCN2C(=O)[C@@H]2CCCN2C1=O` ({Fluorescein(5-NHCS)-Ava}-P[Gly(N-but-3-enyl)]PTAPP[X2]E-NH2; staple (Z) 2-8), the Kd was 171 µM. `C[C@@H]1NC(=O)[C@H]([C@@H](C)O)NC(=O)[C@@H]2CCCN2C(=O)CN(C(=O)[C@@H]2CCCN2C(=O)CCCCNC(=S)Nc2ccc3c(c2)C2(OC3=O)c3ccc(O)cc3Oc3cc(O)ccc32)CCCC=CCN(CC(=O)N[C@@H](CCC(=O)O)C(N)=O)C(=O)[C@@H]2CCCN2C(=O)[C@@H]2CCCN2C1=O` ({Fluorescein(5-NHCS)-Ava}-P[X1]PTAPP[X2]E-NH2; staple 2-8) displayed a Kd above 500 µM. `C[C@@H]1NC(=O)[C@H]([C@@H](C)O)NC(=O)[C@@H]2CCCN2C(=O)CN(C(=O)[C@@H]2CCCN2C(=O)CCCCNC(=S)Nc2ccc3c(c2)C2(OC3=O)c3ccc(O)cc3Oc3cc(O)ccc32)C/C=C\CN(CC(=O)N[C@@H](CCC(=O)O)C(N)=O)C(=O)[C@@H]2CCCN2C(=O)[C@@H]2CCCN2C1=O` ({Fluorescein(5-NHCS)-Ava}-P[X2]PTAPP[X2]E-NH2; staple (Z) 2-8) gave a Kd of 218 µM.

Values taken from ChEMBL document CHEMBL1153736, “Application of ring-closing metathesis macrocyclization to the development of Tsg101-binding antagonists” (Bioorg Med Chem Lett, 2010).
